# DNMT1 block: human DNMT1 methyltransferase inhibitors, primary screen, biochemical, molecular beacon, fluorescence, HinP1I cleavage, uHTS; inhibition (reported as % activation of signal), % at 10 µM; 360,000 compounds, 0.83% hits; AID 588458, 2011; in the data active = inhibition above about 50%
# Scp-1 inhibitor: Scp-1 phosphatase inhibitors, primary screen, biochemical, colorimetric, uHTS | Recombinant Scp1, phosphopeptide, malachite green phosphate absorbance | inhibition, % at 20 µM | 340,000 compounds, 0.88% hits | AID 493091, 2011;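 active = inhibition above about 50% at 20 µM, limit read from the data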;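 note: plate controls were DMSO wells with enzyme for no effect and wells lacking enzyme for full effect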
#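 Test system: SCP-1 phosphatase catalytic domain, residues 76-261 | Compound dosing: One concentration, 20 µM, with 1.0% DMSO | Schedule: 45 min room-temperature reaction, 5 min colour, 30 min stabiliser | Detection: Absorbance at 630 nm | Read-out basis: % inhibition of SCP-1 phosphate liberation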
# LMPTP inh: LMPTP phosphatase inhibitors, primary screen, biochemical, fluorescence intensity, uHTS; Low molecular weight phosphotyrosine protein phosphatase (Homo sapiens), P24666; recombinant LMPTP-A, OMFP fluorogenic substrate; inhibition, % at 20 µM; 360,000 compounds, 0.22% hits; AID 651560, 2012;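 active = compounds that cut the enzyme signal by at least half of the control window in the single-dose screen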;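 note: plate controls were DMSO wells with enzyme plus substrate for no effect and substrate without enzyme for full effect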
# Target sequence (P24666 whole entry, looked up): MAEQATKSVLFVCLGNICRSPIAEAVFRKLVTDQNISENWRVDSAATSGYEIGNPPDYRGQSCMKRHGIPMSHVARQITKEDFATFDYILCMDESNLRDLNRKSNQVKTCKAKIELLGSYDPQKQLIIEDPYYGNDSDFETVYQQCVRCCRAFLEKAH
#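 Assay system: LMPTP-A, protein tyrosine phosphatase of low molecular weight / Medium: pH 6.0 Bis-Tris buffer with DTT and Triton X-100 / Schedule: 50 min enzyme reaction at room temperature, protected from light / Measured by: endpoint fluorescence intensity from OMFP dephosphorylation / Read-out basis: % inhibition relative to no-enzyme and uninhibited control wells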
# SUMO1 PPI mod: modulators of SUMO1 protein-protein interactions, primary screen, biochemical, uHTS; SUMO1 binding to a labelled peptide, TR-FRET, 1 h; 360,000 compounds, 0.33% hits; Small ubiquitin-related modifier 1 (Homo sapiens), P63165; AID 602429, 2012; inhibition, % at 20 µM; in the data active = inhibition above about 37%
# Target sequence (P63165 whole entry, looked up): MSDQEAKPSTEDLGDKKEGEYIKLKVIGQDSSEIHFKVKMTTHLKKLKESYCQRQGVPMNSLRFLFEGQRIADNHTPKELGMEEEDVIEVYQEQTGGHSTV
# STEP inh: STEP phosphatase inhibitors, primary screen, biochemical, fluorescence intensity, uHTS | 360,000 compounds, 0.25% hits | inhibition, % at 20 µM | AID 588621, 2011 | recombinant STEP, OMFP fluorogenic substrate;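 active = inhibition at 20 µM, scaled per plate between control wells, above about 37%, limit read from the data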;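 note: 0% = DMSO with enzyme and substrate and 100% = substrate only without enzyme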
#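 System: STEP (striatal-enriched tyrosine phosphatase) enzyme, cell-free; medium: Bis-Tris pH 6.0 buffer with DTT, detergent; dosing: 20 µM, 1% DMSO; times: reaction 20 min, ambient temperature; detection: fluorescence, 480/540 nm; read-out basis: normalized % inhibition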
# DNMT1 interf DR: spectral interference with molecular beacon fluorescence, dose response, artefact control for DNMT1 inhibitor project, biochemical, fluorescent molecular beacon; shares compounds with DNMT1 block; spectral interference counter-screen; IC50, µM; 200 tested, under 10 active; AID 602382, 2012
# DNMT1 confirm: DNMT1 methyltransferase inhibitor retest, confirmation, biochemical, molecular beacon, fluorescence, single concentration. AID 602385, 2012. inhibition, % at 10 µM. DNMT1 molecular beacon HinP1I cleavage. shares compounds with DNMT1 block. 2,300 compounds, 8% hits;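 active = average inhibition of at least 30% in the single-concentration confirmation test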
# Beacon interf: counter-screen for DNMT1 inhibitors: spectral interference; activation (fluorescence interference), % at 10 µM; shares compounds with DNMT1 block; 2,300 compounds, 1% hits; AID 602387; DNMT1 molecular beacon spectral interference counterscreen, fluorescence 485/520;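 active = activation of at least 30% at 10 µM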;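 note: DNMT1 catalytic domain with a HinP1I cleavage step and a FAM/dabcyl DNA beacon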
# STEP inh conf: STEP phosphatase inhibitor hit confirmation, biochemical, fluorescence intensity, single concentration | 520 compounds, 32% hits | inhibition, % at 20 µM | AID 623866, 2012 | shares compounds with STEP inh | recombinant STEP, OMFP fluorogenic substrate;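 note: 0% = enzyme with substrate plus DMSO and 100% = substrate without enzyme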
# Starred values were filed as active, the others as inactive; · = not tested or not shown. This is a sample that favours compounds with a hit; in the whole collection about 1.7% have one here. Unless noted, the rule behind the calls is not given here.
SMILES,DNMT1 block,Scp-1 inhibitor,LMPTP inh,SUMO1 PPI mod,STEP inh,DNMT1 confirm,Beacon interf,others
CN(C)c1ccc(/C=C2\C(=O)NC(=O)N(CCc3ccc(F)cc3)C2=O)cc1,-5,17,1,-3,2,·,·,
C[C@]12CC[C@H](O)CC1=CC(=O)C1C2CC[C@]2(C)C(=O)[C@H](O)CC12 (stereo partly drawn),-1,-10,1,-3,-1,·,·,
C=CCSc1nc2c(c(-c3ccsc3)c1C#N)CN(C)CC2,52*,-4,23,-44,1,2,3,
CC[C@H]1CN2CCC1C[C@H]2[C@H](O)c1ccnc2ccc(OC)cc12 (stereo partly drawn),45,-9,65*,55*,48*,·,·,STEP inh conf=9
CN1CCC2(CC1)N=C(c1ccc(F)cc1)C(=S)N2,1,-1,1,-3,78*,·,·,STEP inh conf=28*
CN1[C@H]2CC[C@@H]1C(C(=O)N1CCOCC1)=C(O)C2,6,-3,-1,0,-1,·,·,
CN(C)c1ccc(/C=C2/C(=O)NC(=O)N(Cc3ccco3)C2=O)cc1,94*,33,2,8,5,11,6,
CCN(CC)c1ccc(/C=C2/C(=O)NC(=O)N(Cc3ccco3)C2=O)cc1,68*,5,1,-4,1,1,-1,
COC(=O)C1=C(c2ccc(OC(F)(F)F)cc2)C[C@@H]2CC[C@H]1N2C(=O)NCc1cccc2ccccc12,-7,1,5,4,0,·,·,
COC(=O)C1=C(c2ccc(S(C)(=O)=O)cc2)C[C@@H]2CC[C@H]1N2C(=O)NC(C)C,-1,-12,1,1,0,·,·,
Cc1ccc(Cn2cc(C=O)c(-c3ccc(C)cc3)n2)cc1,2,-10,3,3,74*,·,·,STEP inh conf=27*
CC[C@H]1CN2CCC1C[C@@H]2[C@@H](O)c1ccnc2ccc(OC)cc12 (stereo partly drawn),2,5,1,2,0,·,·,
O=[N+]([O-])/C=C/c1c(Cl)cccc1Cl,8,5,1,1,4,·,·,
OC(CNCCc1c[nH]c2ccccc12)c1ccccc1 (stereo not drawn),-3,-2,-2,-2,-1,·,·,
C/C(=C/CCC(C)[C@H]1CC[C@@]2(C)C3=C(CC[C@]12C)[C@@]1(C)CCC(=O)C(C)(C)[C@@H]1CC3)C(=O)O (stereo partly drawn),60*,-8,3,41*,0,23,-9,DNMT1 interf DR=>99

# High-throughput results as filed in PubChem BioAssay.
